The record followed here is ChEMBL document CHEMBL5360562 (Eur J Med Chem, 2023).

One may read the MIC as the lowest concentration found to suppress growth. A word on the IC50: it is the concentration needed to halve the response being measured.

Structures are written as SMILES. Values after ≈ are worked out from the molar mass of the structure shown.

Data set [1] deals with Acinetobacter baumannii. Kind of data set: Potentiation of Azithromycin antibacterial activity against Acinetobacter baumannii AB5075 assessed as azithromycin MIC at 20 uM incubated for 16 hrs by broth microdilution method. It is filed as functional. (In general: Broth dilution looks for growth in wells or tubes with falling amounts of substance.)
Data set [2] has as its system Acinetobacter baumannii. As to the kind of experiment: Potentiation of erythromycin antibacterial activity against Acinetobacter baumannii AB5075 assessed as erythromycin MIC at 30 uM incubated for 16 hrs by broth microdilution method. Type of data set: functional.
Data set [3] deals with Acinetobacter baumannii. Kind of data set: Potentiation of Clarithromycin antibacterial activity against Acinetobacter baumannii AB5075 assessed as clarithromycin MIC at 20 uM incubated for 16 hrs by broth microdilution method. It is filed as functional.
Data set [4] concerns Acinetobacter baumannii. Kind of data set: Potentiation of Clarithromycin antibacterial activity against Acinetobacter baumannii AB5075 assessed as clarithromycin MIC at 10 uM incubated for 16 hrs by broth microdilution method. Type of data set: functional.
The subject of data set [5] is Acinetobacter baumannii. As to the kind of experiment: Potentiation of Clarithromycin antibacterial activity against Acinetobacter baumannii AB5075 assessed as fold reduction in clarithromycin MIC at 30 uM incubated for 16 hrs by broth microdilution method. It is filed as functional. A digest of the protocol: (§1)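 Checkerboard-style potentiation by broth microdilution. 6 h day cultures in CAMHB diluted to 5×10^5 CFU/mL. Adjuvant added from 10 mM DMSO stock at fixed concentration throughout. […] Controls: antibiotic alone, adjuvant alone, media only. Incubated stationary at 37 °C for 16 h. MIC is lowest concentration with no visible growth; fold reduction taken against the antibiotic-alone lane.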

Data set [6] has as its system Acinetobacter baumannii. As to the kind of experiment: Potentiation of rifampicin antibacterial activity against Acinetobacter baumannii AB5075 assessed as rifampicin MIC at 10 uM incubated for 16 hrs by broth microdilution method. It is filed as functional.
Data set [7] has as its system Acinetobacter baumannii. Kind of data set: Potentiation of erythromycin antibacterial activity against Acinetobacter baumannii AB5075 assessed as erythromycin MIC at 10 uM incubated for 16 hrs by broth microdilution method. It is filed as functional.
The subject of data set [8] is Acinetobacter baumannii. Kind of data set: Potentiation of Clarithromycin antibacterial activity against Acinetobacter baumannii AB5075 assessed as reduction in clarithromycin MIC at 20 uM incubated for 16 hrs by broth microdilution method. Type of data set: functional.
Data set [9] concerns Acinetobacter baumannii. Kind of data set: Potentiation of Clarithromycin antibacterial activity against Acinetobacter baumannii AB5075 assessed as clarithromycin MIC at 7.5 uM incubated for 16 hrs by broth microdilution method. Type of data set: functional.
Data set [10] has as its system Acinetobacter baumannii. As to the kind of experiment: Potentiation of erythromycin antibacterial activity against Acinetobacter baumannii AB5075 assessed as erythromycin MIC at 20 uM incubated for 16 hrs by broth microdilution method. It is filed as functional.
Data set [11] relates to Acinetobacter baumannii. Kind of data set: Potentiation of Azithromycin antibacterial activity against Acinetobacter baumannii AB5075 assessed as azithromycin MIC at 10 uM incubated for 16 hrs by broth microdilution method. Type of data set: functional.
Data set [12] has as its system Acinetobacter baumannii. As to the kind of experiment: Potentiation of Clarithromycin antibacterial activity against Acinetobacter baumannii AB5075 assessed as clarithromycin MIC at 30 uM incubated for 16 hrs by broth microdilution method. Type of data set: functional.
For data set [13], the system named is Acinetobacter baumannii. Kind of data set: Potentiation of Azithromycin antibacterial activity against Acinetobacter baumannii AB5075 assessed as azithromycin MIC at 30 uM incubated for 16 hrs by broth microdilution method. It is filed as functional.
The test system of data set [14] is Acinetobacter baumannii. As to the kind of experiment: Antibacterial activity against Acinetobacter baumannii AB5075 assessed as reduction in bacterial growth incubated for 16 hrs by broth microdilution method. Type of data set: functional.
Data set [15] deals with Acinetobacter baumannii. Kind of data set: Potentiation of rifampicin antibacterial activity against Acinetobacter baumannii AB5075 assessed as rifampicin MIC at 30 uM incubated for 16 hrs by broth microdilution method. It is filed as functional.
The test system of data set [16] is Acinetobacter baumannii. As to the kind of experiment: Potentiation of rifampicin antibacterial activity against Acinetobacter baumannii AB5075 assessed as rifampicin MIC at 20 uM incubated for 16 hrs by broth microdilution method. Type of data set: functional.
The test system of data set [17] is Acinetobacter baumannii. As to the kind of experiment: Potentiation of Azithromycin antibacterial activity against Acinetobacter baumannii AB5075 assessed as azithromycin MIC at 7.5 uM incubated for 16 hrs by broth microdilution method. It is filed as functional.
In data set [18] the test system is Acinetobacter baumannii. As to the kind of experiment: Potentiation of Clarithromycin antibacterial activity against Acinetobacter baumannii AB4498 assessed as clarithromycin MIC at 10 uM incubated for 16 hrs by broth microdilution method. Type of data set: functional.
Data set [19] deals with Acinetobacter baumannii. Kind of data set: Potentiation of Clarithromycin antibacterial activity against Acinetobacter baumannii AB5711 assessed as clarithromycin MIC at 10 uM incubated for 16 hrs by broth microdilution method. It is filed as functional.
For data set [20], the system named is Acinetobacter baumannii. As to the kind of experiment: Potentiation of Clarithromycin antibacterial activity against Acinetobacter baumannii AB5075 assessed as fold reduction in clarithromycin MIC at 10 uM incubated for 16 hrs by broth microdilution method. Type of data set: functional. The procedure, abridged:
as §1

The subject of data set [21] is Acinetobacter baumannii. Kind of data set: Potentiation of Clarithromycin antibacterial activity against Acinetobacter baumannii AB3785 assessed as clarithromycin MIC at 10 uM incubated for 16 hrs by broth microdilution method. It is filed as functional.
Data set [22] in a line: Therapeutic index, ratio of IC50 for antiproliferative against human HepG2 cells assessed as reduction in cell viability to MIC for potentiation of Clarithromycin antibacterial activity against Acinetobacter baumannii […] assessed as clarithromycin MIC. Type of data set: toxicity, cell-based. The note with it: read-out: TI.
Data set [23] deals with Acinetobacter baumannii. Kind of data set: Potentiation of Clarithromycin antibacterial activity against Acinetobacter baumannii AB5075 assessed as clarithromycin MIC at 5 uM incubated for 16 hrs by broth microdilution method. It is filed as functional.
The subject of data set [24] is Acinetobacter baumannii. As to the kind of experiment: Potentiation of rifampicin antibacterial activity against Acinetobacter baumannii AB5075 assessed as fold reduction in rifampicin MIC at 10 uM incubated for 16 hrs by broth microdilution method. It is filed as functional.
Data set [25] can be described thus: Antiproliferative against human HepG2 cells assessed as reduction in cell viability incubated for 24 hrs by XTT assay. Type of data set: toxicity, cell-based.
In data set [26] the test system is Acinetobacter baumannii. Kind of data set: Potentiation of Clarithromycin antibacterial activity against Acinetobacter baumannii AB5674 assessed as clarithromycin MIC at 10 uM incubated for 16 hrs by broth microdilution method. Type of data set: functional.
Data set [27] is described as follows: Metabolic stability in human liver microsomes assessed as parent compound remaining in presence of NADPH measured at 1 hr by UV-UPLC analysis. Type of data set: ADME, Microsome. Background: Liver microsomes are vesicles of endoplasmic reticulum, rich in cytochrome P450 enzymes.
The subject of data set [28] is Acinetobacter baumannii. Kind of data set: Potentiation of Clarithromycin antibacterial activity against Acinetobacter baumannii AB5075 assessed as fold reduction in clarithromycin MIC at 7.5 uM incubated for 16 hrs by broth microdilution method. Type of data set: functional. The procedure, abridged:
as §1

Data set [29] has as its system Acinetobacter baumannii. Kind of data set: Potentiation of erythromycin antibacterial activity against Acinetobacter baumannii AB5075 assessed as erythromycin MIC at 7.5 uM incubated for 16 hrs by broth microdilution method. It is filed as functional.
Data set [30] has as its system Acinetobacter baumannii. Kind of data set: Potentiation of Clarithromycin antibacterial activity against Acinetobacter baumannii AB3560 assessed as clarithromycin MIC at 10 uM incubated for 16 hrs by broth microdilution method. It is filed as functional.
Data set [31] concerns Acinetobacter baumannii. As to the kind of experiment: Potentiation of Clarithromycin antibacterial activity against Acinetobacter baumannii AB967 assessed as clarithromycin MIC at 10 uM incubated for 16 hrs by broth microdilution method. It is filed as functional.
Data set [32] in a line: Stability of compound in human plasma assessed as parent compound remaining measured at 4 hrs. It is filed as ADME, cell-free. A digest of the protocol: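 Compound at 20 μM final in human plasma (from 10 mM DMSO stock), 37 °C; aliquots at 0, 30, 60, 120, 240 min quenched in internal standard in 1:1 ACN/MeOH, centrifuged, supernatant analysed by UPLC-MRM. Peak-area ratio to internal standard expressed as % parent remaining relative to 0 min; half-life calculated.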

A further data set concerns Pseudomonas aeruginosa. As to the kind of experiment: Antibacterial activity against Pseudomonas aeruginosa PAO1 assessed as inhibition of bacterial growth incubated for 16 hrs by broth microdilution method. Type of data set: functional. A digest of the protocol:
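Standalone MIC by broth microdilution. 6 h day cultures in cation-adjusted Mueller-Hinton broth (CAMHB) diluted to 5×10^5 CFU/mL. Compound added from 10 mM DMSO stock to 200 μM (highest concentration), then twofold serial dilution. Incubated stationary at 37 °C for 16 h. OD600 read; MIC is lowest concentration with <10% growth versus positive control.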

In data set [33] the test system is Acinetobacter baumannii. Kind of data set: Antibacterial activity against Acinetobacter baumannii AB5711 assessed as reduction in bacterial growth incubated for 16 hrs by broth microdilution method. Type of data set: functional.
The subject of data set [34] is Acinetobacter baumannii. As to the kind of experiment: Antibacterial activity against Acinetobacter baumannii AB967 assessed as reduction in bacterial growth incubated for 16 hrs by broth microdilution method. Type of data set: functional. The procedure, abridged: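 Six-hour CAMHB day cultures were diluted to 5×10^5 CFU/mL in CAMHB and dosed from DMSO stocks. Two-fold serial dilutions were made in broth, with a medium-only blank. Plates were incubated stationary at 37 °C for 16 h and read at OD600. The MIC was the lowest concentration giving <10% growth versus the positive control.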

For data set [35], the system named is Acinetobacter baumannii. Kind of data set: Antibacterial activity against Acinetobacter baumannii AB3785 assessed as reduction in bacterial growth incubated for 16 hrs by broth microdilution method. Type of data set: functional.
For data set [36], the system named is Acinetobacter baumannii. As to the kind of experiment: Antibacterial activity against Acinetobacter baumannii AB4498 assessed as reduction in bacterial growth incubated for 16 hrs by broth microdilution method. Type of data set: functional.

With `Nc1nc(-c2ccc(NC(=O)Nc3ccc(-c4c[nH]c(N)n4)cc3)cc2)c[nH]1`, the MIC in the data set with Acinetobacter baumannii [1] turned out to be 1 µg/mL; in the data set on Acinetobacter baumannii [2] it was 0.5 µg/mL; with Acinetobacter baumannii [3], 0.5 µg/mL; in the data set with Acinetobacter baumannii [4] it was 4 µg/mL; with Acinetobacter baumannii [6] it was 2 µg/mL; in the data set with Acinetobacter baumannii [7] it was 8 µg/mL. In addition, the MIC was 8 µg/mL in the data set on Acinetobacter baumannii [9]; 2 µg/mL in the data set on Acinetobacter baumannii [10]; 8 µg/mL with Acinetobacter baumannii [11]; 0.125 µg/mL in the data set with Acinetobacter baumannii [12]; 0.5 µg/mL in the data set with Acinetobacter baumannii [13]; more than 200 µM in the data set on Acinetobacter baumannii [14]. Moreover, the MIC with Acinetobacter baumannii [15] was found to be 0.007 µg/mL; in the data set on Acinetobacter baumannii [16], 0.125 µg/mL. Further, the “fold change (FC)” value in the data set on Acinetobacter baumannii [5] is 256; in the data set on Acinetobacter baumannii [8], 64.
With `Cl.Cl.Nc1nc(-c2ccc(NC(=O)Nc3ccc(-c4c[nH]c(N)n4)c(F)c3)cc2F)c[nH]1`, the MIC in the data set with Acinetobacter baumannii [1] is 1 µg/mL; in the data set with Acinetobacter baumannii [2], 0.125 µg/mL; with Acinetobacter baumannii [17], 16 µg/mL; in the data set with Acinetobacter baumannii [18] it was 1 µg/mL; in the data set with Acinetobacter baumannii [19], 1 µg/mL; with Acinetobacter baumannii [4], 0.125 µg/mL. The MIC in the data set with Acinetobacter baumannii [21] was 1 µg/mL; in the data set on Acinetobacter baumannii [6], 1 µg/mL; in the data set on Acinetobacter baumannii [23], 2 µg/mL; in the data set with Acinetobacter baumannii [7], 1 µg/mL; in the data set on Acinetobacter baumannii [8] (Acinetobacter baumannii, AB5075) it was not above 0.062 µg/mL; in the data set with Acinetobacter baumannii [9] it was 0.5 µg/mL. The MIC was 0.5 µg/mL in the data set on Acinetobacter baumannii [26]; 0.5 µg/mL with Acinetobacter baumannii [10]; 2 µg/mL in the data set with Acinetobacter baumannii [11]; not above 0.062 µg/mL in the data set on Acinetobacter baumannii [12]; 8 µg/mL in the data set with Acinetobacter baumannii [29]; 0.5 µg/mL with Acinetobacter baumannii [30]. Further, the MIC with Acinetobacter baumannii [31] is 0.25 µg/mL; with Acinetobacter baumannii [13] it was 0.5 µg/mL; in the data set with Acinetobacter baumannii [14], more than 200 µM; in the data set with Acinetobacter baumannii [15] it was 0.125 µg/mL; in the data set on Acinetobacter baumannii [16] it was 0.25 µg/mL. In addition, the “fold change (FC)” value was 256 with Acinetobacter baumannii [20], “>=512” with Acinetobacter baumannii [5], 4 in the data set on Acinetobacter baumannii [24] and 64 in the data set with Acinetobacter baumannii [28]. Besides, the selectivity ratio in data set [22] was found to be 52.9. Also, in data set [25], the IC50 at 24 h came out at 127 µg/mL. For the same compound, the Stability in data set [27] is recorded as 82%; in [32] it was 83%.
With `CC[C@H]1OC(=O)[C@H](C)[C@@H](O[C@H]2C[C@@](C)(OC)[C@@H](O)[C@H](C)O2)[C@H](C)[C@@H](O[C@@H]2O[C@H](C)C[C@H](N(C)C)[C@H]2O)[C@](C)(OC)C[C@@H](C)C(=O)[C@H](C)[C@@H](O)[C@]1(C)O` [CLARITHROMYCIN], the minimum inhibitory concentration (MIC) in the data set on Pseudomonas aeruginosa is more than 200 µM; in the data set on Acinetobacter baumannii [33], 64 µg/mL (≈ 85.6 µM); in the data set with Acinetobacter baumannii [34], 16 µg/mL (≈ 21.4 µM); in the data set on Acinetobacter baumannii [35], 64 µg/mL (≈ 85.6 µM); in the data set with Acinetobacter baumannii [36] it was 64 µg/mL (≈ 85.6 µM).
